Source: ChEMBL document CHEMBL4229382, “Phenylthiazoles with tert-Butyl side chain: Metabolically stable with anti-biofilm activity” (Eur J Med Chem, 2018)
≈ marks a conversion by molar mass, not a printed value.

Key:
[1] = tested on: Staphylococcus epidermidis; assay: Antibacterial activity against methicillin-resistant Staphylococcus epidermidis NRS101 after 18 hrs by broth microdilution assay; assay type: functional; conditions: NRS101, 18 h
Procedure, shortened: (§1)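 Broth microdilution: inoculum from 0.5 McFarland suspension diluted to about 5 × 10^5 CFU/mL. Media were cation-adjusted Mueller-Hinton broth for staphylococci, brain heart infusion for E. faecium, and tryptone soya broth for E. faecalis, S. pneumoniae and L. monocytogenes.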

Staphylococcus aureus [2] = assay: Antibacterial activity against methicillin-resistant Staphylococcus aureus 2658 RCMB after 18 hrs by broth microdilution assay; assay type: functional; procedure, shortened: as §1
Enterococcus faecalis [3] = assay: Antibacterial activity against vancomycin-resistant Enterococcus faecalis ATCC 51299 after 18 hrs by broth microdilution assay; assay type: functional; conditions: ATCC 51299, 18 h; procedure, shortened: as §1
Staphylococcus aureus [4] = assay: Antibacterial activity against methicillin-sensitive Staphylococcus aureus ATCC 6538 after 18 hrs by broth microdilution assay; assay type: functional; conditions: ATCC 6538, 18 h; procedure, shortened: as §1
Staphylococcus aureus [5] = assay: Antibacterial activity against methicillin-sensitive Staphylococcus aureus NRS107 after 18 hrs by broth microdilution assay; assay type: functional; conditions: NRS107, 18 h; procedure, shortened: as §1
Staphylococcus aureus [6] = assay: Antibacterial activity against methicillin-resistant Staphylococcus aureus NRS119 after 18 hrs by broth microdilution assay; assay type: functional; conditions: NRS119, 18 h; procedure, shortened: as §1
Staphylococcus aureus [7] = assay: Antibacterial activity against methicillin-resistant Staphylococcus aureus NRS123 USA400 after 18 hrs by broth microdilution assay; assay type: functional; conditions: NRS123 USA400, 18 h; procedure, shortened: as §1
Staphylococcus aureus [8] = assay: Antibacterial activity against methicillin-resistant Staphylococcus aureus NRS384 USA300 after 18 hrs by broth microdilution assay; assay type: functional; conditions: NRS384 USA300, 18 h; procedure, shortened: as §1
Staphylococcus aureus [9] = assay: Antibacterial activity against methicillin-resistant Staphylococcus aureus NRS385 after 18 hrs by broth microdilution assay; assay type: functional; conditions: NRS385, 18 h; procedure, shortened: as §1
Staphylococcus aureus [10] = assay: Antibacterial activity against methicillin-resistant Staphylococcus aureus NRS386 after 18 hrs by broth microdilution assay; assay type: functional; conditions: NRS386, 18 h; procedure, shortened: as §1
Staphylococcus aureus [11] = assay: Antibacterial activity against vancomycin-resistant Staphylococcus aureus VRS10 after 18 hrs by broth microdilution assay; assay type: functional; conditions: VRS10, 18 h; procedure, shortened: as §1
Staphylococcus aureus [12] = assay: Antibacterial activity against vancomycin-resistant Staphylococcus aureus VRS12 after 18 hrs by broth microdilution assay; assay type: functional; conditions: VRS12, 18 h; procedure, shortened: as §1
Enterococcus faecium [13] = assay: Antibacterial activity against vancomycin-resistant Enterococcus faecium ATCC 700221 after 18 hrs by broth microdilution assay; assay type: functional; conditions: ATCC 700221, 18 h; procedure, shortened: as §1
Listeria monocytogenes [14] = assay: Antibacterial activity against Listeria monocytogenes ATCC 19111 after 18 hrs by broth microdilution assay; assay type: functional; conditions: ATCC 19111, 18 h
Streptococcus pneumoniae [15] = assay: Antibacterial activity against cephalosporin-resistant Streptococcus pneumoniae ATCC 51916 after 18 hrs by broth microdilution assay; assay type: functional; conditions: ATCC 51916, 18 h; procedure, shortened: as §1
Streptococcus pneumoniae [16] = assay: Antibacterial activity against methicillin-resistant Streptococcus pneumoniae ATCC 700677 after 18 hrs by broth microdilution assay; assay type: functional; conditions: ATCC 700677, 18 h; procedure, shortened: as §1
Staphylococcus aureus [17] = assay: Antibacterial activity against methicillin-resistant Staphylococcus aureus NRS123 USA400 assessed as reduction in bacterial burden within 6 hrs by time kill assay; assay type: functional
Procedure, shortened: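 Samples taken at 0, 2, 4, 6, 8, 12 and 24 h were serially diluted in PBS, plated on TSA and incubated ≥18 h for viable CFU/mL. DMSO was the negative control; two independent experiments.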

Listeria monocytogenes [18] = assay: Selectivity ratio of MBC to MIC for Listeria monocytogenes ATCC 19111; assay type: functional
Caco-2 = assay: Cytotoxicity against human Caco2 cells at 32 ug/ml after 2 hrs by MTS assay; assay type: cell-based; conditions: caco-2, 2 h
Procedure, shortened: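 Caco-2 cells grown in DMEM with 20% FBS, non-essential amino acids and penicillin-streptomycin, 37 °C, 5% CO2; exposed in triplicate to compounds (16, 32, 64 µg/mL) for 2 h; MTS added, 4 h further incubation, OD490 read; viability as percent of DMSO-treated controls; two independent experiments.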

Staphylococcus aureus [19] = assay: Bactericidal activity against methicillin-sensitive Staphylococcus aureus ATCC 6538 incubated fo 18 hrs followed by re-plating on tryptic soy agar plates at 37 degC for 18 hrs by broth microdilution assay; assay type: functional; conditions: ATCC 6538, 18 h
Staphylococcus aureus [20] = assay: Bactericidal activity against methicillin-sensitive Staphylococcus aureus NRS107 incubated fo 18 hrs followed by re-plating on tryptic soy agar plates at 37 degC for 18 hrs by broth microdilution assay; assay type: functional; conditions: NRS107, 18 h
Staphylococcus aureus [21] = assay: Bactericidal activity against methicillin-resistant Staphylococcus aureus NRS119 incubated fo 18 hrs followed by re-plating on tryptic soy agar plates at 37 degC for 18 hrs by broth microdilution assay; assay type: functional; conditions: NRS119, 18 h
Staphylococcus aureus [22] = assay: Bactericidal activity against methicillin-resistant Staphylococcus aureus NRS123 USA400 incubated fo 18 hrs followed by re-plating on tryptic soy agar plates at 37 degC for 18 hrs by broth microdilution assay; assay type: functional; conditions: NRS123 USA400, 18 h
Staphylococcus aureus [23] = assay: Bactericidal activity against methicillin-resistant Staphylococcus aureus NRS384 USA300 incubated fo 18 hrs followed by re-plating on tryptic soy agar plates at 37 degC for 18 hrs by broth microdilution assay; assay type: functional; conditions: NRS384 USA300, 18 h
Staphylococcus aureus [24] = assay: Bactericidal activity against methicillin-resistant Staphylococcus aureus NRS385 incubated fo 18 hrs followed by re-plating on tryptic soy agar plates at 37 degC for 18 hrs by broth microdilution assay; assay type: functional; conditions: NRS385, 18 h
Staphylococcus aureus [25] = assay: Bactericidal activity against methicillin-resistant Staphylococcus aureus NRS386 incubated fo 18 hrs followed by re-plating on tryptic soy agar plates at 37 degC for 18 hrs by broth microdilution assay; assay type: functional; conditions: NRS386, 18 h
Staphylococcus aureus [26] = assay: Bactericidal activity against vancomycin-resistant Staphylococcus aureus VRS10 incubated fo 18 hrs followed by re-plating on tryptic soy agar plates at 37 degC for 18 hrs by broth microdilution assay; assay type: functional; conditions: VRS10, 18 h
Staphylococcus aureus [27] = assay: Bactericidal activity against vancomycin-resistant Staphylococcus aureus VRS12 incubated fo 18 hrs followed by re-plating on tryptic soy agar plates at 37 degC for 18 hrs by broth microdilution assay; assay type: functional; conditions: VRS12, 18 h
[28] = tested on: Staphylococcus epidermidis; assay: Bactericidal activity against methicillin-resistant Staphylococcus epidermidis NRS101 incubated fo 18 hrs followed by re-plating on tryptic soy agar plates at 37 degC for 18 hrs by broth microdilution assay; assay type: functional; conditions: NRS101, 18 h
Enterococcus faecalis [29] = assay: Bactericidal activity against vancomycin-resistant Enterococcus faecalis ATCC 51299 incubated fo 18 hrs followed by re-plating on tryptic soy agar plates at 37 degC for 18 hrs by broth microdilution assay; assay type: functional; conditions: ATCC 51299, 18 h
Streptococcus pneumoniae [30] = assay: Bactericidal activity against cephalosporin-resistant Streptococcus pneumoniae ATCC 51916 incubated fo 18 hrs followed by re-plating on tryptic soy agar plates at 37 degC for 18 hrs by broth microdilution assay; assay type: functional; conditions: ATCC 51916, 18 h
Streptococcus pneumoniae [31] = assay: Bactericidal activity against methicillin-resistant Streptococcus pneumoniae ATCC 700677 incubated fo 18 hrs followed by re-plating on tryptic soy agar plates at 37 degC for 18 hrs by broth microdilution assay; assay type: functional; conditions: ATCC 700677, 18 h
Staphylococcus aureus [32] = assay: Inhibition of biofilm formation in methicillin-resistant Staphylococcus aureus NRS384 USA300 after 24 hrs by crystal violet staining-based spectrophotometric analysis
Staphylococcus aureus [33] = assay: Inhibition of biofilm formation in methicillin-resistant Staphylococcus aureus NRS384 USA300 at 1 time MIC after 24 hrs by crystal violet staining-based spectrophotometric analysis relative to control; set-up: scale not given: the % may be the effect or the level left
Staphylococcus aureus [34] = assay: Inhibition of biofilm formation in methicillin-resistant Staphylococcus aureus NRS384 USA300 at 2 times MIC after 24 hrs by crystal violet staining-based spectrophotometric analysis relative to control; set-up: scale not given: the % may be the effect or the level left
Enterococcus faecium [35] = assay: Bactericidal activity against vancomycin-resistant Enterococcus faecium ATCC 700221 incubated fo 18 hrs followed by re-plating on tryptic soy agar plates at 37 degC for 18 hrs by broth microdilution assay; conditions: ATCC 700221, 18 h

Cc1nc(-c2ccc(C(C)(C)C)cc2)sc1-c1ccnc(NC(=N)c2ccccn2)n1
MIC [1]: 64 µg/mL (≈ 149 µM) | MIC (Staphylococcus aureus [2]): 0.78 µg/mL (≈ 1.82 µM) | MIC (Enterococcus faecalis [3]): 64 µg/mL (≈ 149 µM) | MIC (Staphylococcus aureus [4]): 2 µg/mL (≈ 4.67 µM) | MIC (Staphylococcus aureus [5]): 64 µg/mL (≈ 149 µM) | MIC (Staphylococcus aureus [6]): 4 µg/mL (≈ 9.33 µM) | MIC (Staphylococcus aureus [7]): 2 µg/mL (≈ 4.67 µM) | MIC (Staphylococcus aureus [8]): 4 µg/mL (≈ 9.33 µM) | MIC (Staphylococcus aureus [9]): 4 µg/mL (≈ 9.33 µM) | MIC (Staphylococcus aureus [10]): 2 µg/mL (≈ 4.67 µM) | MIC (Staphylococcus aureus [11]): 2 µg/mL (≈ 4.67 µM) | MIC (Staphylococcus aureus [12]): 4 µg/mL (≈ 9.33 µM) | MIC (Enterococcus faecium [13]): 4 µg/mL (≈ 9.33 µM) | MIC (Listeria monocytogenes [14]): 2 µg/mL (≈ 4.67 µM) | MIC (Streptococcus pneumoniae [15]): 4 µg/mL (≈ 9.33 µM) | MIC (Streptococcus pneumoniae [16]): 8 µg/mL (≈ 18.7 µM) | Activity (Staphylococcus aureus [17]): 3 log10CFU/ml | Ratio (Listeria monocytogenes [18]): >3 | Activity (Caco-2): Toxic | MBC (Staphylococcus aureus [19]): 4 µg/mL (≈ 9.33 µM) | MBC (Staphylococcus aureus [20]): > 64 µg/mL | MBC (Staphylococcus aureus [21]): 4 µg/mL (≈ 9.33 µM) | MBC (Staphylococcus aureus [22]): 2 µg/mL (≈ 4.67 µM) | MBC (Staphylococcus aureus [23]): 4 µg/mL (≈ 9.33 µM) | MBC (Staphylococcus aureus [24]): 4 µg/mL (≈ 9.33 µM) | MBC (Staphylococcus aureus [25]): 2 µg/mL (≈ 4.67 µM) | MBC (Staphylococcus aureus [26]): 4 µg/mL (≈ 9.33 µM) | MBC (Staphylococcus aureus [27]): 4 µg/mL (≈ 9.33 µM) | MBC [28]: > 64 µg/mL | MBC (Enterococcus faecalis [29]): > 64 µg/mL | MBC (Streptococcus pneumoniae [30]): 4 µg/mL (≈ 9.33 µM) | MBC (Streptococcus pneumoniae [31]): 8 µg/mL (≈ 18.7 µM) | inhibition (Staphylococcus aureus [32]): Dose-dependent effect | Activity (Staphylococcus aureus [33]): 44% | Activity (Staphylococcus aureus [34]): 49% | MBC (Enterococcus faecium [35]): 32 µg/mL (≈ 74.7 µM)
